Series [1] relates to RAW264.7. Description: Cytotoxicity against mouse RAW264.7 cells. The conditions noted are these: for Activity: mouse, raw264.7. It is filed as cell-based.
Series [2] relates to RAW264.7. In words: Antiinflammatory activity in mouse RAW264.7 cells assessed as inhibition of LPS-stimulated IL-6 mRNA expression at 10 uM after 24 hrs by RT-qPCR analysis relative to control. The class given is functional. The conditions noted are these: RAW264.7, 24 h. In a few lines:
(§1)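 RAW 264.7 cells grown in DMEM with 10% heat-inactivated FBS and 1% penicillin-streptomycin at 37 °C, 5% CO2. Plated at 3 × 10^5 cells/mL in six-well plates, left 24 h. Then given 0.1 μg/mL LPS with or without test compound (0.1–100 μM) for 24 h. mRNA quantified by RT-qPCR after RNA extraction, normalized to 18s mRNA and expressed as ratio to DMSO. SB203580 (10 μM) served as reference. Mean ± SD of three independent experiments.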

For series [3], the system named is RAW264.7. In words: Antiinflammatory activity in mouse RAW264.7 cells assessed as inhibition of LPS-stimulated IL-6 mRNA expression after 24 hrs by RT-qPCR analysis. It is filed as functional, cell-based. The conditions noted are these: for IC50: RAW264.7, 24 h. In a few lines:
as §1

The test system of series [4] is RAW264.7. Description: Antiinflammatory activity in mouse RAW264.7 cells assessed as inhibition of LPS-stimulated TNF-alpha mRNA expression at 0.1 to 100 uM after 24 hrs by RT-qPCR analysis. The class given is functional, cell-based. Put shortly:
as §1

For series [5], the system named is RAW264.7. In words: Antiinflammatory activity in mouse RAW264.7 cells assessed as inhibition of LPS-stimulated COX-2 mRNA expression at 0.1 to 100 uM after 24 hrs by RT-qPCR analysis. The class given is functional, cell-based. In a few lines:
as §1

Each structure is given as a SMILES string. Activity calls are given as the source filed them. The rule behind the calls is not given here.

As to `CC(=O)O[C@H]1CC[C@@]2(C)C(=O)[C@@H]1[C@H](O)C=C1[C@@H]3CC[C@H]([C@H](C)CCC=C(C)C)[C@@]3(C)CC[C@@H]12`, the Activity entry in the series on RAW264.7 [1] is reported as “Non-toxic”. Moreover, the inhibition at 10 µM with RAW264.7 [2] stood at 69%. In addition, in the series on RAW264.7 [3], the inhibition result is “Dose-dependent effect” and the IC50 was determined as 5 µM. Also, in the series with RAW264.7 [4], the inhibition result was “inactive”. Besides, in the series on RAW264.7 [5], the inhibition result was “inactive”.
In the case of `C[S+]([O-])c1ccc(-c2nc(-c3ccc(F)cc3)c(-c3ccncc3)[nH]2)cc1` (centres undefined) [SB-203580], the inhibition at 10 µM with RAW264.7 [2] stood at 53%.
As to `CC(C)=CCC[C@@H](C)[C@H]1CC[C@H]2C3=C[C@@H](O)[C@H]4C(=O)[C@](C)(CC[C@@H]4O)[C@H]3CC[C@]12C`, inhibition with RAW264.7 [1] (Mus musculus, RAW264.7) was half-maximal at 65 µM (IC50).
Take `C=C(CC[C@@H](C)[C@H]1[C@H](O)C[C@H]2[C@@H]3CC=C4C[C@@H](O)CC[C@]4(C)[C@H]3CC[C@]12C)C(C)C`: in the series with RAW264.7 [1], the Activity entry is “Non-toxic”. Besides, in the series with RAW264.7 [2], the inhibition at 10 µM came out at 67%. Moreover, in the series with RAW264.7 [3], the inhibition entry was “Dose-dependent effect” and the IC50 came to 5.2 µM. In the series on RAW264.7 [4], the inhibition entry was “inactive”. Further, in the series with RAW264.7 [5], the inhibition entry is “inactive”.

Source of the values: ChEMBL document CHEMBL3576870, “Monanchosterols A and B, bioactive bicyclo[4.3.1]steroids from a Korean sponge Monanchora sp” (J Nat Prod, 2015).
